ChEMBL document CHEMBL3244381, “Tetramisole analogues as inhibitors of alkaline phosphatase, an enzyme involved in the resistance of neoplastic cells to 6-thiopurines” (J Med Chem, 1977)
pIC50: −log10 of the molar value. Active and inactive are the calls of the source. The calls are words filed in the database; no cut-off is given here.

Tests used:
[1] = molecular target: T1, Alkaline phosphatase, tissue-nonspecific isozyme (Mus musculus, UniProt P09242); test: Inhibition of alkaline phosphatase in mouse Sarcoma 180/TG cells; format: cell-based; conditions: read-out: I50
T1 sequence (P09242 whole entry): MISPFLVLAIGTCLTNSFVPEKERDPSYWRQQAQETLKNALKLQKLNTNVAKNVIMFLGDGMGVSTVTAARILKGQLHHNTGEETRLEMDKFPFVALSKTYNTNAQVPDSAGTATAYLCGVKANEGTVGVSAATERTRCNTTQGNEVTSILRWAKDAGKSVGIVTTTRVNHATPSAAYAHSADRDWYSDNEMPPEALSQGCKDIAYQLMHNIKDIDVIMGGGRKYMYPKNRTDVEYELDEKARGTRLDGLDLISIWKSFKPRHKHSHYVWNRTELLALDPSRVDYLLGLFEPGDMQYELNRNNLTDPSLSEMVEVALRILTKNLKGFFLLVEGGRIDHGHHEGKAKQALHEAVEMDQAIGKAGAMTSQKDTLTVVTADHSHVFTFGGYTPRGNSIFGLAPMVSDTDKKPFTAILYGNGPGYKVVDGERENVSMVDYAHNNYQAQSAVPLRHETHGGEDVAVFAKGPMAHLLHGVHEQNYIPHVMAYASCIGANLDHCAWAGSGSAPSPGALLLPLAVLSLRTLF
Outline: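 Partially purified particulate-bound alkaline phosphatase from Sarcoma 180/TG ascites cells (4360 units/mL); compounds tested as oxalate salts; IC50 taken as the concentration cutting observed enzyme activity by 50%.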

[2] = Ratio of growth inhibition of mouse Sarcoma 180/TG cells in presence of […] to growth inhibition of mouse Sarcoma 180/TG cells in absence of […] at 50 uM after 96 hrs; format: functional
Outline: (§1)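 Log-phase Sarcoma 180/TG cells were seeded at 10^4 cells/mL in Fischer's medium with 10% horse serum at 37 °C. They were given the oxalate salt with or without 6-thioguanine (10^-6 M) for 96 h, and cell number/mL was counted. Ratio = cell count with 6-thioguanine / count without × 100.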

[3] = Ratio of growth inhibition of mouse Sarcoma 180/TG cells in presence of […] to growth inhibition of mouse Sarcoma 180/TG cells in absence of […] at 100 uM after 96 hrs; format: functional; outline: as §1
[4] = Ratio of growth inhibition of mouse Sarcoma 180/TG cells in presence of […] to growth inhibition of mouse Sarcoma 180/TG cells in absence of […] at 10 uM after 96 hrs; format: functional; outline: as §1
[5] = molecular target: T2, Alkaline phosphatase, tissue-nonspecific isozyme (Mus musculus) (UniProt P09242); test: Inhibition of alkaline phosphatase in mouse Sarcoma 180/TG cells up to 5 x 10^-4 M; format: cell-based
T2 sequence (whole entry): T1 sequence (P09242 whole entry)
Outline: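 Particulate-bound alkaline phosphatase, partially purified from Sarcoma 180/TG ascites cells (4360 units/mL), exposed to oxalate salts at concentrations up to at least 5 x 10^-4 M and checked for significant inhibition.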

SMILES | pIC50 [1] | inhibition [5] | also measured
Brc1ccc([C@H]2CN3CCSC3=N2)cc1.O=C(O)C(=O)O | 5.74 |  | Ratio [2]: 66; Ratio [3]: 49; Ratio [4]: 69
CC(=O)/N=c1\sccn1CC(=O)c1ccc(Br)cc1 |  | inactive | 
CC(=O)/N=c1\sccn1CC(=O)c1ccc(C)c(C)c1 |  | inactive | 
CC(=O)/N=c1\sccn1CC(=O)c1ccc(C)cc1 |  | inactive | 
CSc1nc(-c2ccccc2)c[nH]1 |  | inactive | 
Cc1ccc(C(=O)Cn2ccsc2=N)cc1 |  | inactive | 
N=C1SCCN1CC(=O)c1ccc2ccccc2c1 |  | inactive | 
Cc1ccc(C2CN3C=CSC3=N2)cc1C (racemic) | 4.96 |  | 
Cc1ccc(C2CN3C=CSC3=N2)cc1 (racemic) | 5.18 |  | 
Brc1cccc(C2CN3C=CSC3=N2)c1 (racemic) | 5.70 |  | 
C1=CN2CC(c3ccc4ccccc4c3)N=C2S1 (racemic) | 6.00 |  | 
Brc1ccc(C2CN3CCSC3=N2)cc1 (racemic) | 5.59 |  | 
Clc1ccc(C2CN3CCSC3=N2)cc1 (racemic) | 5.35 |  | 
Fc1ccc(C2CN3CCSC3=N2)cc1 (racemic) | 4.80 |  | 
c1ccc2cc(C3CN4CCSC4=N3)ccc2c1 (racemic) | 5.05 |  | 
CC(=O)/N=C1\SCCN1CC(O)c1ccc2ccccc2c1 (racemic) |  | inactive | 
CC(=O)/N=C1\SCCN1CC(O)c1cccc(C)c1 (racemic) |  | inactive | 
CC(=O)/N=c1\sccn1CC(O)c1ccc(Br)cc1 (racemic) |  | inactive | 
CC(=O)/N=c1\sccn1CC(O)c1ccc([N+](=O)[O-])cc1 (racemic) |  | inactive | 
CC(=O)/N=c1\sccn1CC(O)c1ccc2ccccc2c1 (racemic) |  | inactive | 

Continued, in another order:

pIC50 [1] | inhibition [5] | SMILES | also measured
 | inactive | CC(=O)/N=C1\SCCN1CC(=O)c1ccc2ccccc2c1 | 
 | inactive | CC(=O)/N=C1\SCCN1CC(=O)c1cccc(C)c1 | 
 | inactive | CC(=O)/N=c1\sccn1CC(=O)c1ccc([N+](=O)[O-])cc1 | 
 | inactive | CC(=O)/N=c1\sccn1CC(=O)c1ccc2ccccc2c1 | 
 | inactive | CSc1nc(-c2ccccc2)cn1CCO | 
 | inactive | Cc1cccc(C(=O)CN2CCSC2=N)c1 | 
 | inactive | N=c1sccn1CC(=O)c1ccc(Br)cc1 | 
 | inactive | N=c1sccn1CC(=O)c1ccc([N+](=O)[O-])cc1 | 
 | inactive | N=c1sccn1CC(=O)c1ccc2ccccc2c1 | 
4.35 |  | C1=CN2CC(c3ccccc3)N=C2S1 (racemic) | 
5.89 |  | Brc1ccc(C2CN3C=CSC3=N2)cc1 (racemic) | 
5.08 |  | O=[N+]([O-])c1ccc(C2CN3C=CSC3=N2)cc1 (racemic) | 
4.30 |  | C1=CN2CC(c3cccs3)N=C2S1 (racemic) | 
4.42 |  | c1ccc(C2CN3CCSC3=N2)cc1 (racemic) | 
5.09 |  | Cc1ccc(C2CN3CCSC3=N2)cc1 (racemic) | 
4.40 |  | Cc1cccc(C2CN3CCSC3=N2)c1 (racemic) | 
4.42 |  | O=[N+]([O-])c1cccc(C2CN3CCSC3=N2)c1 (racemic) | 
 | inactive | CC(=O)/N=c1\sccn1CC(O)c1ccc(C)c(C)c1 (racemic) | 
 | inactive | CC(=O)/N=c1\sccn1CC(O)c1ccc(C)cc1 (racemic) | 
